The record followed here is ChEMBL document CHEMBL1154874, “6-Substituted 2-(N-trifluoroacetylamino)imidazopyridines induce cell cycle arrest and apoptosis in SK-LU-1 human cancer cell line” (Eur J Med Chem, 2010).

The source made the active and inactive calls. No cut-off for these calls is given here.

Assay [1] relates to SK-LU-1. Nature of the assay: Cytotoxicity against human SK-LU-1 cells assessed as cell growth inhibition at 50 uM after 48 hrs by SRB assay. The conditions noted are these: SK-LU-1, 48 h, read-out: GI. Format: functional. A digest of the protocol: (§1)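 Cells in RPMI-1640/10% FBS/2 mM L-glutamine at 37 °C, 5% CO₂, seeded at 5000 cells/well and treated 24 h later for 48 h. Growth read by SRB (TCA fixation, 0.4% SRB, Tris solubilization, OD 515 nm).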

Assay [2] relates to PC-3. Nature of the assay: Cytotoxicity against human PC3 cells assessed as cell growth inhibition at 50 uM after 48 hrs by SRB assay. Format: functional. The note with it: PC-3, 48 h, read-out: GI. A digest of the protocol:
as §1
(In general: Sulforhodamine B stains cellular protein and so reports cell mass.)

Assay [3] deals with U-251. The assay is described as follows: Cytotoxicity against human U251 cells assessed as cell growth inhibition at 50 uM after 48 hrs by SRB assay. The conditions noted are these: U-251, 48 h, read-out: GI. Format: functional. A digest of the protocol: as §1
For assay [4], the system named is K562. The assay is described as follows: Cytotoxicity against human K562 cells after 48 hrs by SRB assay. Format: functional, cell-based. The conditions noted are these: K562, 48 h. The essentials: (§2)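 Compounds dissolved in DMSO. Cells grown in RPMI-1640 with 10% FBS and 2 mM L-glutamine at 37 °C under 5% CO₂. Seeded from 70% confluent flasks at 5000 cells/well, treated 24 h after seeding for 48 h. Fixed in situ with cold 50% TCA for 1 h at 4 °C, stained with 0.4% SRB, dye solubilized in 10 mM unbuffered Tris base, OD read at 515 nm.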

Assay [5] concerns PC-3. The assay is described as follows: Cytotoxicity against human PC3 cells after 48 hrs by SRB assay. Format: functional, cell-based. The conditions noted are these: PC-3, 48 h. The essentials: as §2
For assay [6], the system named is MCF7. The assay is described as follows: Cytotoxicity against human MCF7 cells after 48 hrs by SRB assay. The conditions noted are these: MCF7, 48 h. Format: functional, cell-based. A digest of the protocol:
as §2

Assay [7] deals with HCT-15. The assay is described as follows: Cytotoxicity against human HCT15 cells assessed as cell growth inhibition at 50 uM after 48 hrs by SRB assay. Format: functional. The conditions noted are these: HCT-15, 48 h, read-out: GI. The essentials: as §1
Assay [8] has as its system K562. The assay is described as follows: Cytotoxicity against human K562 cells assessed as cell growth inhibition at 50 uM after 48 hrs by SRB assay. Format: functional. The note with it: K562, 48 h, read-out: GI. A digest of the protocol:
as §1

Assay [9] has as its system HCT-15. Nature of the assay: Cytotoxicity against human HCT15 cells after 48 hrs by SRB assay. The note with it: HCT-15, 48 h. Format: functional, cell-based. The essentials:
as §2

Assay [10] relates to U-251. The assay is described as follows: Cytotoxicity against human U251 cells after 48 hrs by SRB assay. Format: functional, cell-based. The note with it: U-251, 48 h. The essentials:
as §2

For assay [11], the system named is SK-LU-1. Nature of the assay: Cytotoxicity against human SK-LU-1 cells after 48 hrs by SRB assay. The conditions noted are these: SK-LU-1, 48 h. Format: functional, cell-based. A digest of the protocol:
as §2

The test system of assay [12] is MCF7. The assay is described as follows: Cytotoxicity against human MCF7 cells assessed as cell growth inhibition at 50 uM after 48 hrs by SRB assay. Format: functional. The note with it: MCF7, 48 h, read-out: GI. A digest of the protocol: as §1
Assay [13] has as its system SK-LU-1. Nature of the assay: Induction of apoptosis in human SK-LU-1 cells assessed as appearance of phosphatidylserine residues at 2 times IC50 concentration after 48 hrs by flow cytometry. Format: functional. The essentials: (§3)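 SK-LU-1 cells treated 48 h with compounds at 2×IC50 or with DMSO as control. Labelled with FITC-annexin V and propidium iodide in binding buffer and analysed on a FACScan flow cytometer. Annexin V-only cells were scored as early apoptotic and annexin V/PI double-stained cells as late apoptotic. Values are means of three independent experiments.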
Background: A flow cytometer gives signals particle by particle.

Assay [14] concerns MCF7. The assay is described as follows: Cell cycle arrest in human MCF7 cells assessed as accumulation at G2/M phase at 2 times IC50 concentration after 24 hrs using propidium iodide staining by flow cytometry relative to control. Format: functional. A digest of the protocol: (§4)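 Log-phase cells seeded in RPMI-1640 + 10% FBS at 1×10⁶ per 10 cm dish, attached 24 h at 37 °C, then exposed to compound (DMSO solvent control) for 24 h. Harvested with PBS-EDTA, washed, fixed in ice-cold 70% ethanol at −20 °C for 24–48 h, stained with propidium iodide and analysed by FACScan flow cytometry. Three independent experiments, mean ± SD; P < 0.05 versus DMSO.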

In assay [15] the test system is SK-LU-1. Nature of the assay: Cell cycle arrest in human SK-LU-1 cells assessed as accumulation at G2/M phase at 2 times IC50 concentration after 24 hrs using propidium iodide staining by flow cytometry relative to control. Format: functional. A digest of the protocol:
as §4

Assay [16] deals with SK-LU-1. Nature of the assay: Cell cycle arrest in human SK-LU-1 cells assessed as accumulation at S phase at 2 times IC50 concentration after 24 hrs using propidium iodide staining by flow cytometry relative to control. Format: functional. A digest of the protocol:
as §4

Assay [17] relates to MCF7. The assay is described as follows: Cell cycle arrest in human MCF7 cells assessed as accumulation at S phase at 2 times IC50 concentration after 24 hrs using propidium iodide staining by flow cytometry relative to control. Format: functional. A digest of the protocol: as §4
The subject of assay [18] is SK-LU-1. The assay is described as follows: Induction of apoptosis in human SK-LU-1 cells assessed as late apoptotic cells at 2 times IC50 concentration after 48 hrs using annexin V-propidium iodide staining by flow cytometry. Format: functional, cell-based. The essentials: as §3
For assay [19], the system named is SK-LU-1. Nature of the assay: Cell cycle arrest in human SK-LU-1 cells assessed as accumulation at G0/G1 phase at 2 times IC50 concentration after 24 hrs using propidium iodide staining by flow cytometry relative to control. Format: functional. A digest of the protocol:
as §4

Assay [20] relates to SK-LU-1. The assay is described as follows: Induction of apoptosis in human SK-LU-1 cells assessed as early apoptotic cells at 2 times IC50 concentration after 48 hrs using annexin V-propidium iodide staining by flow cytometry. Format: functional, cell-based. The essentials: as §3
The subject of assay [21] is MCF7. The assay is described as follows: Cell cycle arrest in human MCF7 cells assessed as accumulation at G0/G1 phase at 2 times IC50 concentration after 24 hrs using propidium iodide staining by flow cytometry relative to control. Format: functional. A digest of the protocol: as §4

Regarding `O=C(c1ccc2nc(NC(=O)C(F)(F)F)cn2c1)c1ccc(C(F)(F)F)cc1F`, the inhibition of growth at 50 µM was 100% with SK-LU-1 [1]; 92.6% in the assay on PC-3 [2]; 80.1% in the assay on U-251 [3]; 100% in the assay on HCT-15 [7]; 90.2% with K562 [8]; 97.2% in the assay with MCF7 [12]. The IC50 was 56.6 µM with K562 [4]; 28 µM in the assay with PC-3 [5]; 24.9 µM in the assay with MCF7 [6]; 25 µM in the assay on HCT-15 [9]; 52.3 µM in the assay with U-251 [10]; 35.1 µM in the assay with SK-LU-1 [11].
As for `Cn1cc(C(=O)c2ccc3nc(NC(=O)C(F)(F)F)cn3c2)c2ccccc21`, the Activity in the assay with SK-LU-1 [13] was determined as 24.1%; in the assay on MCF7 [14] it was 20.2%; in the assay with SK-LU-1 [15], 47.5%; with SK-LU-1 [16], 14.7%; in the assay with MCF7 [17] it was 6.3%; in the assay with SK-LU-1 [19], 32.9%. Besides, the Activity with MCF7 [21] was found to be 70.6%. Further, the inhibition of growth at 50 µM was 69.2% in the assay on SK-LU-1 [1]; 63.7% with PC-3 [2]; 92.7% in the assay on U-251 [3]; 78% with HCT-15 [7]; 95.5% in the assay on K562 [8]; 80.4% with MCF7 [12]. In addition, the IC50 in the assay with K562 [4] is 54.6 µM; in the assay with MCF7 [6], 44.3 µM; in the assay with HCT-15 [9], 65.1 µM; in the assay on U-251 [10] it was 27.8 µM; in the assay with SK-LU-1 [11] it was 24.8 µM. Also, the result in the assay with SK-LU-1 [18] and in the assay with SK-LU-1 [20] was Active.
Take `Cn1cnc2c(NCc3ccccc3)nc(NCCO)nc21` [OLOMOUCINE]: the Activity with MCF7 [14] came to 23.2%; in the assay with SK-LU-1 [15], 31.8%; in the assay with SK-LU-1 [16] it was 19.7%; in the assay with MCF7 [17], 15%; in the assay on SK-LU-1 [19] it was 44.2%; in the assay on MCF7 [21], 60.6%. In addition, the inhibition of growth at 50 µM in the assay with SK-LU-1 [1] was 36.9%; with PC-3 [2], 22.7%; with U-251 [3] it was 32%; with HCT-15 [7] it was 28.9%; in the assay with K562 [8] it was 19.8%; in the assay with MCF7 [12] it was 37.6%. Further, the concentration for half-maximal inhibition (IC50) was determined as 89.3 µM in the assay with K562 [4]; 81 µM with PC-3 [5]; 55.9 µM in the assay on MCF7 [6]; 62.5 µM in the assay with HCT-15 [9]; 81.5 µM with U-251 [10]; 68.1 µM in the assay with SK-LU-1 [11].
In the case of `O=C(c1ccc2nc(NC(=O)C(F)(F)F)cn2c1)c1cc(C(F)(F)F)ccc1F`, the inhibition of growth at 50 µM is 70.5% in the assay with SK-LU-1 [1]; 61.5% with PC-3 [2]; 59.3% in the assay on U-251 [3]; 91.7% in the assay on HCT-15 [7]; 88% in the assay on K562 [8]; 65.1% in the assay with MCF7 [12].
In the case of `Cc1ccc(C(=O)c2ccc3nc(NC(=O)C(F)(F)F)cn3c2)cc1F`, the Activity in the assay with SK-LU-1 [13] is 39.5%; in the assay with MCF7 [14], 18.1%; in the assay with SK-LU-1 [15] it was 60.6%; with SK-LU-1 [16] it was 16.2%; in the assay on MCF7 [17] it was 14.5%; with SK-LU-1 [19], 22.6%. Besides, the Activity in the assay with MCF7 [21] is 63.5%. The inhibition of growth at 50 µM with SK-LU-1 [1] is 81.5%; with PC-3 [2], 30.7%; in the assay on U-251 [3], 37.9%; in the assay on HCT-15 [7], 65.5%; in the assay with K562 [8], 52.2%; in the assay with MCF7 [12] it was 57.3%.

As usually defined, the IC50 is the concentration needed to halve the response being measured.
